For assay [1], the species on record is Rattus norvegicus. Kind of assay: Blood AcH level of compound was measured in rats which are treated with phenobarbital (PB). It counts as functional. An outline of the steps: (§1)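 Male Sprague–Dawley rats kept 8 days on water (untreated) or 0.1% sodium phenobarbital solution (PB-treated), then fasted overnight. Test agent given at 1.25 mmol/kg ip 2 h before sacrifice, with ethanol at 2.0 g/kg ip 1 h later; saline controls. Cardiac blood was collected into 5 mM sodium azide and frozen, then acetaldehyde was read by head-space GC. Mean ± SE.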

The species named for assay [2] is Rattus norvegicus. The assay can be described thus: T/C value of compound was measured in rats which are untreated with phenobarbital (PB). It counts as functional. An outline of the steps: (§2)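 Rats were given water (untreated) or 0.1% sodium phenobarbital drinking solution (PB-treated) for 8 days, then fasted overnight. Agent 1.25 mmol/kg ip, then ethanol 2.0 g/kg ip 1 h later; killed 1 h after ethanol. Blood acetaldehyde by head-space GC. The value is treated/saline-control blood acetaldehyde within the same pretreatment group.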

The species named for assay [3] is Rattus norvegicus. Kind of assay: The enzymatic formation of propionaldehyde from compound on inhibition with rat liver microsomes in the presence of an NADPH (treated with phenobarbital (PB)). It counts as functional. An outline of the steps: (§3)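 Liver microsomes (100000g pellet, KCl-washed) from PB-treated or naive rats, equivalent to 500 mg liver per flask. Incubated 30 min at 37 °C with 3 mM compound, pH 7.4 phosphate, NADP+ 2.0 mM, glucose 6-phosphate 2.5 mM, G6PDH, MgCl2, nicotinamide, and 30 mM semicarbazide. Six flasks were pooled, acidified with HClO4, and propiolaldehyde read by head-space GC from 3–5 determinations.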
Background: Liver microsomes are vesicles of endoplasmic reticulum, rich in cytochrome P450 enzymes.

The species entered for assay [4] is Rattus norvegicus. Kind of assay: T/C value of compound was measured in rats which are treated with phenobarbital (PB). It is filed as functional. The essentials: as §2
The species entered for assay [5] is Rattus norvegicus. Kind of assay: Blood AcH level of compound was measured in rats which are untreated with phenobarbital (PB). It is filed as functional. An outline of the steps: as §1
The species named for assay [6] is Rattus norvegicus. Kind of assay: The enzymatic formation of propionaldehyde from compound on inhibition with rat liver microsomes in the presence of an NADPH (untreated with phenobarbital (PB)). It is filed as functional. An outline of the steps: as §3
Assay [7] deals with T1, Aldehyde dehydrogenase 1A1 (Rattus norvegicus) (UniProt P51647).
T1 sequence (whole entry): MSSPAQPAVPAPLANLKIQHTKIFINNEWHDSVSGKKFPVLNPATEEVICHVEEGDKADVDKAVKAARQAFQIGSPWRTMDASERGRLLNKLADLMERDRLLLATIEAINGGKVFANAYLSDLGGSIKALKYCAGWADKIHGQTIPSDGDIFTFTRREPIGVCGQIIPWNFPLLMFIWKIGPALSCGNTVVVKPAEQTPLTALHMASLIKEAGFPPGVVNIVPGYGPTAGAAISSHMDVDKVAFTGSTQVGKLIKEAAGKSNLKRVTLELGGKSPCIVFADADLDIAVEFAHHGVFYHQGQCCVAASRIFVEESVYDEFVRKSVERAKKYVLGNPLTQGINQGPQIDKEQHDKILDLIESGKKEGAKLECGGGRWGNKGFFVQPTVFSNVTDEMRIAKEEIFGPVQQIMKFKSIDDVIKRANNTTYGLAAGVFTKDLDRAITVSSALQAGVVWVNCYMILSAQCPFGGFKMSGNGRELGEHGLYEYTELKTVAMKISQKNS
The assay can be described thus: Percent inhibition of the enzyme […] was measured in rats which are treated with phenobarbital (PB). The following applies: concentration not given here. The essentials:
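Male Sprague–Dawley rats pretreated 8 days with 0.1% sodium phenobarbital in drinking water, then fasted overnight. They received 1.25 mmol/kg ip 2 h before sacrifice and ethanol 2.0 g/kg ip at 1 h. Liver mitochondrial low-Km aldehyde dehydrogenase activity (nmol acetaldehyde oxidized/min/mg protein, Lowry protein) was compared with saline controls as % inhibition.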

`C#CCNCc1ccccc1` [N-BENZYLPROPARGYLAMINE]: the Blood AcH in assay [1] was found to be 382 µM; in assay [5], 203 µM. In addition, the T/C was 18.3 in assay [2] and 50.3 in assay [4]. Also, the Propioaldehyde generated came out at 1.16 µmol in assay [3] and 0.2 µmol in assay [6].

On to `C#CCN(C)Cc1ccccc1` [PARGYLINE], for which the “Blood AcH” value in assay [1] was determined as 247 µM; in assay [5] it was 224 µM. For the same compound, the T/C in assay [2] is 20.2; in assay [4], 32.5. Besides, the Propioaldehyde generated in assay [3] is 2.58 µmol; in assay [6], 0.61 µmol.

On to `C#CC(OC)OC`, for which the “Blood AcH” value in assay [1] came out at 24.1 µM; in assay [5], 10.6 µM. Moreover, the T/C in assay [2] came to 0.95; in assay [4], 3.17. The Propioaldehyde generated in assay [3] amounted to 0.05 µmol. Further, the inhibition (commonly the relative decrease from the control value, in per cent) in assay [7] worked out at 44%.

In the case of `C#CCN(CC#C)CC#C`, the “Blood AcH” value came to 144 µM in assay [1] and 15.4 µM in assay [5]. Further, the T/C in assay [2] came out at 1.4; in assay [4] it was 19. The Propioaldehyde generated in assay [3] stood at 3.5 µmol; in assay [6], 0.25 µmol.

As for `C#CCOC`, the figures for the T/C in assay [2] and in assay [4] were 0.95 and 1.1, respectively. Also, in assay [3], the Propioaldehyde generated came to 0.05 µmol. In assay [5], the “Blood AcH” value was 10.6 µM.

Consider `C#CCOC(C)(C)C`, for which the “Blood AcH” value in assay [1] was determined as 13.5 µM; in assay [5], 19.6 µM. In addition, the T/C in assay [2] is 1.77; in assay [4], 1.78. Moreover, the Propioaldehyde generated in assay [3] amounted to 0.22 µmol.

The values above are taken from ChEMBL document CHEMBL1121456, “Metabolic depropargylation and its relationship to aldehyde dehydrogenase inhibition in vivo” (1980).
